# GAA850 FXN act – FXN promoter activators, primary screen, cell-based, luciferase luminescence, HEK293 lucGAA850; HEK293 lucGAA850 FXN promoter luciferase reporter, 24 h; percent of 10 µM SAHA response; activation, % at 6 µM; hit rate 0.56% among 360,000; AID 540364, 2011;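 active means activation above the average of all compounds screened plus 3 SD, cutoff fixed separately per campaign, cut at about 7.5% in these data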;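 further: 0% = DMSO wells and 100% = 10 µM SAHA wells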
# V-ATPase pHluor – regulators of yeast V-ATPase proton pumping, primary screen, pHLuorin cytosolic pH fluorescence; S. cerevisiae; response, % at 10 µM; hit rate 0.37% among 350,000; AID 504577, 2011; in the data active means response mostly above about 7.3%, no sharp cut-off; inactive means mostly below about 5.4%; further: actives read high
# NR2E3 ag-1 – inhibitors of NR2E3-RetCOR corepressor binding, primary screen, NR2E3 agonist project, biochemical, TR-FRET, GST-NR2E3, biotin-RetCOR; Photoreceptor-specific nuclear receptor (Homo sapiens), Q9Y5X4; hit rate 0.12% among 320,000; 1536-well; inhibition of corepressor binding, % at 4.78 µM;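 active means percent inhibition above the cutoff of mean plus 3 SD of all tested compounds, set per screening campaign, cut at about 20% in these data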;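 further: 0% = DMSO wells and 100% = biotin wells as full block of FRET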
# Target sequence (Q9Y5X4 whole entry, looked up): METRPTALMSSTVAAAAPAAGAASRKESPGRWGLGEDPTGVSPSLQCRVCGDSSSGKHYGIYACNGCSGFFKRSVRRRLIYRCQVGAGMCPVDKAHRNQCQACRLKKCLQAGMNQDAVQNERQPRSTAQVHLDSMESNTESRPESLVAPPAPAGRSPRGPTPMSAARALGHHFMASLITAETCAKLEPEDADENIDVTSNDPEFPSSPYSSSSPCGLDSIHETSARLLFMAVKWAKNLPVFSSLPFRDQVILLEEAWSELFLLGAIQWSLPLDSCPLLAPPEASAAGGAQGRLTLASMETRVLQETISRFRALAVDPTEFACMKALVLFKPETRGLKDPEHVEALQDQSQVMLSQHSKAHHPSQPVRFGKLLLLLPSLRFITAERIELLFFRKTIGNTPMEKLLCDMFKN
#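 System: GST-tagged NR2E3 plus biotinylated RetCOR corepressor; Amount: 1.35 nM GST-tagged NR2E3 final; Dosing: single nominal compound dose of 4.8 µM; Schedule: 5 h incubation at 4 °C; Technique: TR-FRET with europium anti-GST and streptavidin-D2, 340 nm excitation; Controls: biotin wells as high control, 0.6% DMSO wells as low control.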
# NR2E3 ag-2 – NR2E3 agonists in two-hybrid cells, primary screen, cell-based, luminescence, CHO-S, Gal4-NCOR/VP16-NR2E3; hit rate 0.35% among 360,000; luciferase; AID 602229, 2012; Photoreceptor-specific nuclear receptor (Homo sapiens), Q9Y5X4; inhibition of corepressor binding, % at 3.98 µM;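 active means inhibition above the mean of all tested compounds plus 3 SD, cut at about 70% in these data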;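 further: 0% = DMSO with NR2E3 transfected cells and 100% = cells lacking NR2E3 construct; higher means lower luciferase signal from less NR2E3 corepressor binding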
# HIV Env fusion – inhibitors of HIV-1 Env-driven cell-cell fusion, primary screen, HeLa-JRFL effector, CEM21 target cells, luciferase; hit rate 1.1% among 360,000; AID 651610, 2012; inhibition, % at 12.3 µM;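 active means mean replicate inhibition score of at least 50 and every replicate individually at or above 50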;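 further: 0% = plate neutral controls and 100% = maraviroc near 300 nM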
# GalR3 antag – GalR3 antagonists in HEK293 cells, primary screen, cell-based, fluorescence readout; hit rate 0.44% among 360,000; inhibition, % at 3 µM; HEK293 GalR3-CNG cAMP membrane potential fluorescence; galR3 body fused to GalR1 C-terminus; Galanin receptor type 3 (Homo sapiens), O60755;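 active means inhibition above the screen-wide average plus 3 SD, cut at about 13% in these data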;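 further: forskolin and galanin both at EC90 stimulate the cells; cAMP rise reported by CNG channel membrane potential dye signal; 0% = forskolin plus galanin with DMSO and 100% = forskolin alone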
# GalR3 antag conf – GalR3 antagonist hit confirmation, cell-based, fluorescence, triplicate. shares compounds with GalR3 antag. HEK293 GalR3 CNG cAMP biosensor, membrane potential fluorescence; galR3 fused to GalR1 carboxy tail; challenged with forskolin and galanin at EC90. inhibition, % at 3 µM. hit rate 59% among 1,600. AID 652245, 2013;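 active means inhibition above the primary screen's cutoff, the mean inhibition of all screened compounds plus 3 SD, cut at about 13% in these data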;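 further: 0% = forskolin plus galanin and 100% = forskolin alone with DMSO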
# CNG parental – nonspecific cAMP agonists in parental HEK-CNG cells, counter-screen for GalR3 antagonist project, cell-based, fluorescence, high throughput. shares compounds with GalR3 antag. activation, % at 3 µM. HEK293-CNG parental cells, cAMP membrane potential fluorescence; normalised: DMSO wells 0%, forskolin wells 100%. hit rate 10% among 1,600. AID 652268, 2013; in the data active means activation above about 1.3%
# * hit, by the source's call; . = no result shown; ! = not confirmed by another sample; [ ] = another dose, or the depositor's remark. In the library only some 2.2% were active in any assay of this set; here they are far more common.
SMILES,GAA850 FXN act,V-ATPase pHluor,NR2E3 ag-1,NR2E3 ag-2,HIV Env fusion,GalR3 antag,GalR3 antag conf,CNG parental
CCOc1ccc(Oc2ccccc2NC(=O)CSCC(=O)Nc2cc(C)on2)cc1,-3,-1,-3,-46,4,40*,73*,0
COC(=O)[C@]12C[C@H](CC(=O)N3CCCCC3)C(=O)N(CCC3=CCCCC3)C1=C[C@H](C(C)(C)C)O[C@@H]2C,.,.,.,.,27,-8,.,.
COCC(C)n1c(-c2ccc3c(c2)NC(=O)CO3)csc1=Nc1ccc(OC(F)F)cc1 (stereo not given),-6,-2,0,32,83*!,31*,92*,-1
O=C(C[C@@H]1CC[C@H](NC(=O)C2CCC2)[C@H](CO)O1)NCC1CC1,.,.,.,.,4[16.7 µM],.,.,.
Nc1nc(-c2ccc3c(c2)OCCO3)cs1,6,-5,1,-56,.,23*,29*,0
O=C(C[C@H]1C[C@@H]2c3cc(NC(=O)c4ccc5c(c4)OCO5)ccc3O[C@@H]2[C@H](CO)O1)NCc1ccc(Oc2ccccc2)cc1,.,.,.,.,24[16.7 µM],.,.,.
Cc1cc(C)c(C(=O)/C=C/c2ccc3c(c2)OCO3)c(=O)[nH]1,-2,-1,1,7,1,-3,.,.
Cc1ccc(NC(=O)CSc2ncn[nH]2)cc1S(=O)(=O)N1CCOCC1,0,-6,1,6,12,18*,8,0
O=C(CCC(=O)c1cccs1)OCC(=O)c1ccc(Cl)s1,0,2,4,7,.,.,1,0
CN=C1SC(CC(=O)Nc2ccccc2F)C(=O)N1/N=C/c1ccc(O)c(OC)c1 (stereo not given),4,0,-3,-4,-52,22*,15*,0
CCc1cc(C(=O)NC2CCCc3c2cnn3-c2cccc(C)c2C)n(C)n1 (stereo not given),.,.,2,.,.,99*,102*,0
O=C(Nc1ccccc1F)N[C@H]1CC[C@H](CCNS(=O)(=O)c2ccc(F)cc2)O[C@H]1CO,.,.,.,.,0[16.7 µM],.,.,.
CCCc1cc(-c2[nH]ncc2-c2ccc(C(=O)OCC)o2)c(O)cc1O,2,1,-1,5,.,31*,17*,-1
CCC(C)c1ccc(NC(=O)COC(=O)c2nc3nccc(C)n3n2)cc1 (stereo not given),1,2,2,-2,0,15*,14*,0
C[C@H]1CN([C@@H](C)CO)S(=O)(=O)c2ccc(/C=C/c3ccccc3)cc2O[C@H]1CN(C)C(=O)c1ccncc1,.,.,.,.,7[16.7 µM],.,.,.
COc1ccccc1-c1cc(NC=O)c2ncc(-c3ccc(S(C)(=O)=O)cc3)n2c1,-2,.,.,14,-132,14*,30*,1
CCN1C(=O)[C@H]2[C@@H](c3ccc(C)cc3)N3C(=O)N(c4ccccc4)C(=O)[C@@]3(Cc3ccc(Cl)cc3)[C@H]2C1=O,-3,1,2,-28,.,.,.,.
CCCC(=O)OCCNc1cc(Sc2nccn2C)c2nonc2c1[N+](=O)[O-],4,0,3,-15,-179,40*,24*,0
CCCCCn1c(N2CCC(Cc3ccccc3)CC2)nc2c1c(=O)[nH]c(=O)n2C,-2,3,-3,-1,.,.,.,.
CCCn1nc(C(=O)NNC(=O)CCCOc2ccc(OC)cc2)c2ccccc2c1=O,0,-4,2,-48,-6,58*,44*,0
CCCNC(=O)N1[C@@H]2c3cccc(=O)n3C[C@H]1[C@H](CO)[C@H]2C(=O)N1CCC(Cc2ccccc2)CC1,.,.,.,.,7[16.7 µM],.,.,.
CCOC(=O)N(C)[C@H]1C[C@H]2c3cc(-c4ccccc4C)ccc3CCN2C[C@H]1[C@H](C)O,.,.,.,.,19,95*,2,0
CC(C)CCOc1ccc(C2=NNC(=O)CC2)cc1,5,3,1,-28,-5,26*,15*,1
COc1ccc(N2C(=O)N3[C@H](c4ccc(Br)cc4)[C@@H]4C(=O)N(C(C)(C)C)C(=O)[C@@H]4[C@]3(Cc3ccccc3)C2=O)cc1,-1,-1,-6,-2,26,-8,.,.
C[C@H]1CN([C@@H](C)CO)C(=O)c2cc(C#Cc3cccnc3)cnc2O[C@@H]1CN(C)C(=O)CN(C)C,.,.,.,.,5[16.7 µM],.,.,.
SMILES,GAA850 FXN act,V-ATPase pHluor,NR2E3 ag-1,NR2E3 ag-2,HIV Env fusion,GalR3 antag,GalR3 antag conf,CNG parental
Cc1cc(C)cc(Nc2c3c(nc4ncnn24)CCC3)c1,1,-3,4,12,42,13*,-8,1.6*
COc1ccc(-n2c(-c3ccccc3)c[n+]3c2CCC3)cc1,-2,0,1,5,-3,-5,.,.
COc1cccc(-c2cc(NC=O)c3ncc(-c4ccc(OC)c(OC)c4)n3c2)c1,-2,.,.,0,-181,38*,39*,1
CC(=O)c1ccc(N2CCN(C(=S)Nc3ccc(Oc4ccccc4)cc3)CC2)cc1,-4,-1,-4,37,3,82*,97*,-1
O=C(COC(=O)c1ccc([N+](=O)[O-])s1)NC(c1ccccc1)c1ccccc1,2,1,4,23,7,22*,0,0
COCC(=O)N(C)C[C@H]1Oc2ncc(C3=CCCC3)cc2C(=O)N([C@H](C)CO)C[C@@H]1C,.,.,.,.,4[16.7 µM],.,.,.
Cc1noc(C)c1S(=O)(=O)Nc1cccc2c1O[C@@H](CN(C)Cc1ccncc1)[C@@H](C)CN([C@H](C)CO)C2=O,.,.,.,.,12[16.7 µM],.,.,.
Cc1nn(-c2ccc(NC(=O)c3ccncc3)cc2)c(C)c1Cl,-3,0,.,36,19,75*,109*,0
CC(C)c1ccc(/C=C/C2=NNC(=O)CC2)cc1,5,0,1,-107,37,-2,.,.
Oc1ccc2ccccc2c1CN1CCCCC1,-1,-1,.,-38,-7,14*,17*,0
CNC[C@H]1Oc2ccc(NC(=O)Nc3ccc4c(c3)OCO4)cc2C(=O)N([C@H](C)CO)C[C@@H]1C,0,-1,.,-29,-11[16.7 µM],15*,8,0
C[C@@H]1CN([C@H](C)CO)C(=O)Cc2cc(NC(=O)CCC(F)(F)F)ccc2O[C@H]1CN(C)C(=O)Nc1cccc2ccccc12,.,.,.,.,-4[16.7 µM],.,.,.
